Source: PubChem BioAssay (Broad Institute)
CAL PDZ FP-1 = blocks peptide binding to human CAL PDZ domain; hit rate 0.02% among 330,000; inhibition, % at 20 µM; Q9HD26; purified CAL PDZ, TMR-peptide fluorescence polarization, 1 h;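 active = highest replicate inhibition of at least 40%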;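 note: plate controls were DMSO neutral control wells for no effect and unlabeled competitor peptide control wells for full effect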
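System: tagged CAL PDZ domain. Schedule: 1 h room-temperature incubation prior to read. Signal: fluorescence polarization (mP). Measure: percent inhibition from loss of millipolarization.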
PGC1a acetyl inh = PGC1a acetylation modulation, inhibitor mode. inhibition, % at 15.6 µM. U2OS PGC1a acetylation, AlphaScreen anti-acetyl-lysine; with virally co-expressed GCN5 acetyltransferase. hit rate 0.17% among 350,000;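 active = every replicate shows inhibition of at least 40%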;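 note: 0% = neutral control wells and 100% = positive control wells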
F508del corr = CFTR F508del correction in bronchial cells. CFBE cells, YFP halide quenching; stimulated with forskolin plus potentiator P3; % fluorescence drop versus neutral controls. activity (quench increase), % at 7.58 µM. hit rate 0.36% among 350,000. AID 720511;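 active = mean added fluorescence quench of at least 8% versus neutral control, with both replicates also reaching 8%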;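 note: cells transiently co-express mutant CFTR-F508del with the halide-sensitive YFP; corrector assay measuring rescue of mutant channel to the surface after 24 h compound exposure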
miR122 inh = miR-122 inhibition in Huh7 cells. Huh7 miR-122 Renilla luciferase sensor, 48 h; neutral wells = 0, positive control = 100. activation (reporter increase), % at 12.5 µM. hit rate 0.3% among 340,000. AID 602342;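 active = mean replicate activation score at least 90 and every replicate individually at or above 90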;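 note: higher luciferase means less miR-122 activity so hits act as miR-122 inhibitors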
ARNT-TACC3 inh = ARNT/TACC3 interaction disruption; hit rate 0.66% among 390,000; inhibition, % at 9.99 µM; AlphaScreen His-ARNT PAS-B/GST-TACC3 binding, luminescence; TACC3 fragment carries E629A point mutation; AID 623870;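 active = mean inhibition of replicates at least 50% and at least half of replicates each reaching 50%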;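 note: 0% = complete ARNT plus TACC3 wells and 100% = ARNT alone without TACC3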
CAL PDZ FP-2 = inhibitors of human CAL PDZ peptide binding. Q9HD26. purified CAL PDZ, TMR-peptide fluorescence polarization, 1 h. inhibition, % at 24.9 µM. hit rate 0.92% among 300,000. AID 602252;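 active = mean inhibition of at least 30% with at least half of replicates also reaching 30%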;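 note: 0% = DMSO neutral control and 100% = excess unlabeled competitor peptide PRC23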
Active calls of the source: *; · = not tested or not shown; ! = a repeat was not active; [ ] = remark or other dose. This is a sample that favours compounds with a hit; in the whole collection about 1.7% have one here.

SMILES	CAL PDZ FP-1	PGC1a acetyl inh	F508del corr	miR122 inh	ARNT-TACC3 inh	CAL PDZ FP-2
C[C@@H]1CCCCO[C@@H](CN(C)C(=O)Nc2ccccc2)[C@H](C)CN([C@H](C)CO)C(=O)c2cc(NC(=O)NC3CCCCC3)ccc2O1	·	-5	1	-9[16.7 µM]	-5	·
O=C1C=CCC(/C=C/c2ccccc2)O1 (stereo not given)	·	·	15*	·	·	·
Cc1ccc(Cl)c(NC(=O)COC(=O)C2CCC2)c1Cl	-1	·	1	·	2	55*
O=C(N[C@@H]1CC[C@@H](CCn2cc(Cc3ccccc3)nn2)O[C@@H]1CO)c1cnccn1	·	5	-1	·	·	·
COc1ccc(/C=N/Nc2nnc(C)n2N)cc1OC	1	4	-4	·	54*	-5
N#Cc1cc(Cl)c(N2CCOCC2)cc1C#N	-1	4	·	-3	-2	-3
Cc1ccc(C)c(OCC(O)CN2CCC(Cc3ccccc3)CC2)c1 (stereo not given)	-2	-9	1	-3	4	37*
C[C@@H]1CN([C@H](C)CO)C(=O)c2cccc(NC(=O)C3CCOCC3)c2O[C@@H]1CN(C)Cc1ccc2c(c1)OCO2	·	-2	0	7[16.7 µM]	·	·
NC(=S)Nc1cccc2cccnc12	0	·	·	·	0	-4
Cc1cc([N+](=O)[O-])nn1CC(=O)N/N=C/c1ccccc1F	-1	-3	3	·	-8	44*
O=C(Nc1cccc(F)c1)N1CCCCN2[C@@H](CO)[C@H](c3ccc(C#Cc4ccccc4)cc3)[C@@H]2C1	·	11	8.9*	-9[16.7 µM]	-8	·
C[C@@H]1CCCCO[C@H](CN(C)Cc2ccncc2)[C@H](C)CN([C@@H](C)CO)C(=O)c2cc(N(C)C)ccc2O1	·	-1	-1	2[16.7 µM]	2	·
CN(C(=O)COC(=O)c1ccc(S(=O)(=O)N2CCOCC2)cc1)c1ccccc1	0	3	1	4	3	45*
O=C(C1CCCC1)N1CCCCN2[C@H](C1)[C@H](c1ccc(-c3ccncc3)cc1)[C@@H]2CO	·	-6	-5	-23[16.7 µM]	-5	·
CCCOc1ccc(/C=C/C(=O)O)cc1OC	-3	62*	0	0	-6	·
COc1ccc(S(=O)(=O)Nc2ccc3c(c2)CC(=O)N([C@H](C)CO)C[C@H](C)[C@@H](CN(C)S(=O)(=O)c2cn(C)cn2)O3)cc1	·	-1	-1	3[16.7 µM]	-2	·
COc1cccc(-c2cn(CC[C@@H]3CC[C@H](NS(=O)(=O)Cc4ccccc4)[C@H](CO)O3)nn2)c1	·	-7	-5	2[16.7 µM]	3	·
CCN1C(=O)CS/C1=N\S(=O)(=O)c1ccccc1	0	-3	0	5	-7	76*
CC(C)NC(=O)N(C)C[C@@H]1Oc2ccc(NC(=O)C3CCCCC3)cc2C(=O)N([C@@H](C)CO)C[C@H]1C	·	·	0	4[16.7 µM]	-23	·
COc1cc2c(cc1OC)CN(C(=O)[C@@H]1[C@H]3C(=O)O[C@H](c4ccccc4)[C@H](c4ccccc4)N3[C@H](c3ccc(OCCO)cc3)[C@@]13C(=O)Nc1ccc(C#CCNC(N)=O)cc13)CC2	·	·	0	·	22	·
COc1ccc(C(CNC(=O)COc2c(C)cc(C)cc2C)N2CCOCC2)cc1 (stereo not given)	0	·	2	·	2	68*
CC(C)(C)[C@@H]1C=C(C(=O)N2CCCCCCC2)O[C@H](OCc2ccc(CO)cc2)C1	·	·	-2	·	-7	·
CCCNC(=O)C[C@H]1CC[C@@H]2[C@@H](COc3ccc(NC(=O)C4CCCC4)cc3C(=O)N2C)O1	·	-1	-1	0[16.7 µM]	2	·
O=C(O)c1cccc(Nc2nc(-c3ccc([N+](=O)[O-])cc3)nc3ccccc23)c1	0	·	-1	·	-1	-1
COc1ccccc1-c1cn(CC[C@@H]2CC[C@H](NC(=O)NC(C)C)[C@H](CO)O2)nn1	·	-6	-2	·	-6	·
SMILES	CAL PDZ FP-1	PGC1a acetyl inh	F508del corr	miR122 inh	ARNT-TACC3 inh	CAL PDZ FP-2
CNS(=O)(=O)c1cccc(C(=O)OCC(=O)c2cc(C)n(CC3CCCO3)c2C)c1 (stereo not given)	-1	-3	25*	-3	·	-3
CC(C)NC(=O)Nc1ccc2c(c1)CC(=O)N([C@@H](C)CO)C[C@@H](C)[C@@H](CN(C)C(=O)NC1CCCCC1)O2	·	0	0	2[16.7 µM]	7	·
C[C@H](NC(=O)C[C@@H]1CC[C@@H]2[C@H](COC[C@@H](O)CN2C(=O)Nc2cccc(F)c2)O1)c1ccccc1	·	5	-2	-3[16.7 µM]	-4	·
COCC#Cc1ccc([C@@H]2[C@@H](CO)N3CCCCN(S(=O)(=O)c4ccccc4F)C[C@@H]23)cc1	·	-2	-2	-11[16.7 µM]	-2	·
Cc1ccc(-n2c(C)c(C)c3c(NCCO)ncnc32)cc1	1	·	5	·	27*	-1
Cc1nn(CC(=O)N2CC(=O)Nc3ccccc32)c(C)c1[N+](=O)[O-]	1	·	1	-3	-2	63*
O=C(NCCc1ccccc1)c1ccc(NC(=O)C2CC2)cc1	-1	5	0	2	-4	59*
O=C(Nc1ccc(F)cc1)N1CCCCN2[C@H](CO)[C@@H](c3ccc(-c4ccccc4F)cc3)[C@H]2C1	·	-22	3	0[16.7 µM]	19	·
C[C@@H]1CN([C@@H](C)CO)C(=O)c2cc(C#CCN(C)C)cnc2O[C@H]1CN(C)Cc1ccc(-c2ccccc2)cc1	·	-46	9.2*!	-23[16.7 µM]	3	·
CCc1ccccc1N1C(=O)CC(Sc2nccc(C)n2)C1=O (stereo not given)	·	9	-2	-4	-12	100*
Cc1ccc(C(=O)NCCSc2ccccc2)cc1S(=O)(=O)Nc1ccccc1	-1	-21	·	94*	2	·
COc1ccc(C2Nc3ccccc3NC3=C2C(=O)CC(C)(C)C3)cc1O (stereo not given)	8	2	-1	3	47*	1
Cc1ccc(-c2ccc3c(c2)O[C@@H](CN(C)C(=O)Nc2ccc(C(F)(F)F)cc2)[C@H](C)CN([C@@H](C)CO)S3(=O)=O)cc1	·	16	7	53[16.7 µM]	7	·
C[C@@H]1CN([C@@H](C)CO)C(=O)Cc2cc(NS(C)(=O)=O)ccc2O[C@H]1CN(C)S(=O)(=O)c1cn(C)cn1	·	7	2	4[16.7 µM]	14	·
CCOC(=O)c1cc2c(c(-c3cccc(-c4cccc(OC)c4)c3)n1)[C@@H](CCO)N(S(=O)C(C)(C)C)C2 (stereo not given in full)	·	13	-4	·	55*	·
CCOc1ccc(Cl)cc1C1=CC(=O)C[C@H](c2ccc(OC)cc2)C1	0	-15	9.1*	25	-3	-2
COc1ccc2o/c(=N\O)c(C(=O)Nc3ccc(C)cc3)cc2c1	0	·	-2	·	-4	80*
COC(C(=O)N/N=C(\C)c1ccc(O)cc1)c1ccccc1 (stereo not given)	-19	5	0	1	0	-2
